{
  "source": "ChEMBL document CHEMBL1123625",
  "about": "“Synthesis and antitumor activity of tropolone derivatives. 6. Structure-activity relationships of antitumor-active tropolone and 8-hydroxyquinoline derivatives” (J Med Chem, 1987)",
  "key": {"Mus musculus [1]": {"test_system": "Mus musculus", "assay": "Antitumor activity against leukemia P388 cell line in mice was determined at 10 mg/kg intraperitoneal dose", "type": "functional", "procedure,_shortened": "(§1)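 Mice bearing leukemia P388, dosed intraperitoneally; activity read out as % T/C.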"}, "Mus musculus [2]": {"test_system": "Mus musculus", "assay": "Antitumor activity against leukemia P388 cell line in mice was determined at 20 mg/kg intraperitoneal dose", "type": "functional", "procedure,_shortened": "as §1"}, "Mus musculus [3]": {"test_system": "Mus musculus", "assay": "Antitumor activity against leukemia P388 cell line in mice was determined at 40 mg/kg intraperitoneal dose", "type": "functional", "procedure,_shortened": "as §1"}, "[4]": {"assay": "Antitumor activity was determined by the ability to inhibit KB cell growth", "type": "functional, cell-based", "conditions": "Homo sapiens", "procedure,_shortened": "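KB cell growth inhibition, reported as IC50 in μg/mL.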"}, "Mus musculus [5]": {"test_system": "Mus musculus", "assay": "Antitumor activity against leukemia P388 cell line in mice was determined at 100 mg/kg intraperitoneal dose", "type": "functional", "procedure,_shortened": "as §1"}, "Mus musculus [6]": {"test_system": "Mus musculus", "assay": "Antitumor activity against leukemia P388 cell line in mice was determined at 400 mg/kg intraperitoneal dose", "type": "functional", "procedure,_shortened": "as §1"}, "Mus musculus [7]": {"test_system": "Mus musculus", "assay": "Antitumor activity against leukemia P388 cell line in mice was determined at 400 mg/kg intraperitoneal dose; IA means inactive", "type": "functional, organism-based", "design": "dose 400 mg/kg", "procedure,_shortened": "as §1"}, "Mus musculus [8]": {"test_system": "Mus musculus", "assay": "Antitumor activity against leukemia P388 cell line in mice was determined at 2.5 mg/kg intraperitoneal dose", "type": "functional", "procedure,_shortened": "as §1"}, "Mus musculus [9]": {"test_system": "Mus musculus", "assay": "Antitumor activity against leukemia P388 cell line in mice was determined at 12.5 mg/kg intraperitoneal dose", "type": "functional", "procedure,_shortened": "as §1"}, "Mus musculus [10]": {"test_system": "Mus musculus", "assay": "Antitumor activity against leukemia P388 cell line in mice was determined at 25 mg/kg intraperitoneal dose", "type": "functional", "procedure,_shortened": "as §1"}, "Mus musculus [11]": {"test_system": "Mus musculus", "assay": "Antitumor activity against leukemia P388 cell line in mice was determined at 50 mg/kg intraperitoneal dose", "type": "functional", "procedure,_shortened": "as §1"}, "Mus musculus [12]": {"test_system": "Mus musculus", "assay": "Antitumor activity against leukemia P388 cell line in mice was determined at 3.1 mg/kg intraperitoneal dose", "type": "functional", "procedure,_shortened": "as §1"}, "Mus musculus [13]": {"test_system": "Mus musculus", "assay": "Antitumor activity against leukemia P388 cell line in mice was determined at 6.3 mg/kg intraperitoneal dose", "type": "functional", "procedure,_shortened": "as §1"}},
  "note": "The source made the active and inactive calls. The calls are words filed in the database; no cut-off is given here.",
  "data": [
    {"smiles": "Oc1c(C(c2ccco2)c2ccc3cccnc3c2O)ccc2cccnc12", "values": [
      {"measurement": "T/C", "setting": "Mus musculus [1]", "result": 113, "unit": "%"},
      {"measurement": "T/C", "setting": "Mus musculus [2]", "result": 120, "unit": "%"},
      {"measurement": "T/C", "setting": "Mus musculus [3]", "result": 138, "unit": "%"},
      {"measurement": "IC50", "setting": "[4]", "result": "< 0.3", "unit": "µg/mL"}
    ]},
    {"smiles": "CCOC(c1ccc(OC)cc1)c1ccc2cccnc2c1O", "note": "(centres undefined)", "values": [
      {"measurement": "T/C", "setting": "Mus musculus [5]", "result": 112, "unit": "%"},
      {"measurement": "T/C", "setting": "Mus musculus [6]", "result": 129, "unit": "%"},
      {"measurement": "IC50", "setting": "[4]", "result": 0.8, "unit": "µg/mL"}
    ]},
    {"smiles": "CCOC(c1ccccc1)c1ccc(C(C)C)cc(=O)c1O", "note": "(centres undefined)", "values": [
      {"measurement": "T/C", "setting": "Mus musculus [7]", "result": "inactive"},
      {"measurement": "IC50", "setting": "[4]", "result": "< 0.3", "unit": "µg/mL"}
    ]},
    {"smiles": "Oc1c(C(c2cccs2)c2ccc3cccnc3c2O)ccc2cccnc12", "values": [
      {"measurement": "T/C", "setting": "Mus musculus [1]", "result": 125, "unit": "%"},
      {"measurement": "T/C", "setting": "Mus musculus [8]", "result": 108, "unit": "%"},
      {"measurement": "T/C", "setting": "Mus musculus [2]", "result": 136, "unit": "%"},
      {"measurement": "IC50", "setting": "[4]", "result": "< 0.3", "unit": "µg/mL"}
    ]},
    {"smiles": "COc1ccc(C(c2c(O)ccc3ncccc23)c2c(O)ccc3ncccc23)cc1", "values": [
      {"measurement": "T/C", "setting": "Mus musculus [7]", "result": "inactive"},
      {"measurement": "IC50", "setting": "[4]", "result": 17, "unit": "µg/mL"}
    ]},
    {"smiles": "CCOC(c1ccc(OC)cc1)c1c(O)ccc2ncccc12", "note": "(centres undefined)", "values": [
      {"measurement": "T/C", "setting": "Mus musculus [7]", "result": "inactive"},
      {"measurement": "IC50", "setting": "[4]", "result": 44, "unit": "µg/mL"}
    ]},
    {"smiles": "CC(C)c1ccc(C2OCCc3ccccc32)c(O)c(=O)c1", "note": "(centres undefined)", "values": [
      {"measurement": "T/C", "setting": "Mus musculus [5]", "result": 112, "unit": "%"}
    ]},
    {"smiles": "COc1ccc(C(c2ccc3cccnc3c2O)c2oc(CO)cc(=O)c2O)cc1", "note": "(centres undefined)", "values": [
      {"measurement": "T/C", "setting": "Mus musculus [9]", "result": 120, "unit": "%"},
      {"measurement": "T/C", "setting": "Mus musculus [10]", "result": 138, "unit": "%"},
      {"measurement": "T/C", "setting": "Mus musculus [11]", "result": 135, "unit": "%"},
      {"measurement": "IC50", "setting": "[4]", "result": "< 0.3", "unit": "µg/mL"}
    ]},
    {"smiles": "COc1ccc(C(c2ccc(C(C)C)cc(=O)c2O)c2ccc(C(C)C)cc(=O)c2O)cc1", "values": [
      {"measurement": "T/C", "setting": "Mus musculus [1]", "result": 170, "unit": "%"},
      {"measurement": "IC50", "setting": "[4]", "result": "< 0.3", "unit": "µg/mL"}
    ]},
    {"smiles": "Oc1c(C2OCCc3ccccc32)ccc2cccnc12", "note": "(centres undefined)", "values": [
      {"measurement": "T/C", "setting": "Mus musculus [7]", "result": "inactive"},
      {"measurement": "IC50", "setting": "[4]", "result": 1.3, "unit": "µg/mL"}
    ]},
    {"smiles": "COc1ccc(C(c2ccc(C(C)C)cc(=O)c2O)c2oc(CO)cc(=O)c2O)cc1", "note": "(centres undefined)", "values": [
      {"measurement": "T/C", "setting": "Mus musculus [9]", "result": 128, "unit": "%"},
      {"measurement": "T/C", "setting": "Mus musculus [10]", "result": 146, "unit": "%"},
      {"measurement": "T/C", "setting": "Mus musculus [11]", "result": 152, "unit": "%"},
      {"measurement": "IC50", "setting": "[4]", "result": 0.5, "unit": "µg/mL"}
    ]},
    {"smiles": "COc1ccc(C(c2ccc3cccnc3c2O)c2ccc3cccnc3c2O)cc1", "values": [
      {"measurement": "T/C", "setting": "Mus musculus [9]", "result": 164, "unit": "%"},
      {"measurement": "T/C", "setting": "Mus musculus [12]", "result": 111, "unit": "%"},
      {"measurement": "T/C", "setting": "Mus musculus [13]", "result": 128, "unit": "%"},
      {"measurement": "IC50", "setting": "[4]", "result": "< 0.3", "unit": "µg/mL"}
    ]}
  ]
}
